Data set [1] in a line: folding enthalpy; higher = less favourable; fluorescence melt of hairpins on a sequencing array, two-state fit. Particulars: sodium 0.088 M. The gist of the method:
(§1)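 Hairpins were imaged by Cy3 fluorescence on a sequenced MiSeq flow cell with annealed Cy3 and quencher oligos, in 50 mM Na-HEPES pH 8.0, 25 mM NaCl, in 2.5 °C steps up to 60 °C. Bootstrapped two-state fits of normalised signals gave melting temperature and folding enthalpy. Four replicates were combined by inverse variance, and fitted temperatures were raised by 9.35 °C to match UV melts.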

A short description of data set [2]: melting temperature; fluorescence melt of hairpins on a sequencing array, two-state fit, raised by 9.35 °C to match UV melts. To be noted: sodium 0.088 M. The gist of the method: as §1

With GTCAGCGAAAGCTACGAC ((((((....)))..))), in data set [1], the folding enthalpy is -16.8 kcal/mol. Moreover, the Tm in data set [2] amounted to 41 °C.
For GCCTTATCGAAAGATGGC (((..(((....)))))), the folding enthalpy in data set [1] is -28.7 kcal/mol. Also, in data set [2], the Tm was found to be 42.6 °C.
The corresponding values for GTTTAACCGAAAGGTAAC (((..(((....)))))) are -10.4 kcal/mol and 29.7 °C.
The like results for GGTTCTGCGAAAGCAACC (((..(((....)))))) were, in that order, -12.3 kcal/mol and 31.1 °C.
Regarding GAGCACGAAAGTGCCTC ((((((....))).))), in data set [1], the folding enthalpy was -10.4 kcal/mol. Moreover, the Tm in data set [2] is 51.2 °C.
With GCGGCAATCCGC ((((....)))), the folding enthalpy in data set [1] is -21.9 kcal/mol. In data set [2], the Tm came out at 52.3 °C.
The corresponding values for GCTACGCGAAAGCCTAGC ((((.((....)).)))) are -23.3 kcal/mol and 45.6 °C.
As to GATCGGTACGCCGATC ((((((....)))))), the folding enthalpy in data set [1] is -38.6 kcal/mol. The Tm in data set [2] turned out to be 63.6 °C.
GTGCGCCGAAAGGCCCAC (((.(((....))).))): in data set [1], the folding enthalpy is -24.4 kcal/mol. In data set [2], the Tm is 48.5 °C.
Consider GCGTCACACGC ((((...)))), for which the folding enthalpy in data set [1] is -23.6 kcal/mol. The Tm in data set [2] is 56.2 °C.
The corresponding values for CGTCCGGAAACGGATACG ((((((....)))..))) are -18.1 kcal/mol and 40 °C.
The corresponding values for GTGCACGAAAGTGTACAC ((((((....)))..))) are -17.1 kcal/mol and 51.8 °C.
The corresponding values for GCTGCGACGAAAGTCAGC (((..(((....)))))) are -13.4 kcal/mol and 51.4 °C.
As to GTGGTTTCGAAAGAACAC (((..(((....)))))), the folding enthalpy in data set [1] is -15.6 kcal/mol. The Tm in data set [2] turned out to be 31.3 °C.
On to GATCCAACCATGGATC ((((((....)))))), for which, in data set [1], the folding enthalpy is -35.5 kcal/mol. In addition, in data set [2], the Tm came to 50 °C.
The corresponding values for GCGACTTTCGC ((((...)))) are -21.8 kcal/mol and 49 °C.
Consider GCAGACTCGAAAGAGTGC (((..(((....)))))), for which the folding enthalpy in data set [1] was -16 kcal/mol. Besides, in data set [2], the Tm is 43.4 °C.
The corresponding values for GATCCACCCTGGATC ((((((...)))))) are -33.8 kcal/mol and 51 °C.
Consider GATCTACGCTAGATC ((((((...)))))), for which, in data set [1], the folding enthalpy was -18.5 kcal/mol. In addition, in data set [2], the Tm was 43.4 °C.
The like results for GATCGTTTCGACGATC ((((((....)))))) were, in that order, -43.1 kcal/mol and 57.7 °C.
The like results for GATCTTTAGAAGATC ((((((...)))))) were, in that order, -24.7 kcal/mol and 38.7 °C.
The like results for GCATTGCGAAAGCACTGC (((.(((....))).))) were, in that order, -45.1 kcal/mol and 52.2 °C.
In the case of GTGATTTCGAAAGAACAC (((..(((....)))))), the folding enthalpy in data set [1] was -22.9 kcal/mol. For the same sequence, the Tm in data set [2] came out at 31.3 °C.
Regarding GATCATGCAATGATC ((((((...)))))), the folding enthalpy in data set [1] is -46 kcal/mol. Besides, the Tm in data set [2] came to 59.2 °C.
The like results for GGTTGCGAAAGCAGTACC ((((((....)))..))) were, in that order, -16.9 kcal/mol and 43.3 °C.
The corresponding values for GGCCCCGGAAACGAGGCC ((((.((....)).)))) are -38.4 kcal/mol and 57.5 °C.
The corresponding values for GATCTACTGCTAGATC ((((((....)))))) are -26.1 kcal/mol and 40.1 °C.
As for GTGGACGAAAGTCTTCAC ((((((....)))..))), the folding enthalpy in data set [1] was -12.8 kcal/mol. In data set [2], the Tm turned out to be 32.4 °C.
The like results for GACACCGAAAGGTTGTC ((((((....))).))) were, in that order, -25.3 kcal/mol and 53.2 °C.
Take GTTTCCGGAAACGGGAAC (((.(((....))).))): the folding enthalpy in data set [1] is -28.2 kcal/mol. For the same sequence, the Tm in data set [2] turned out to be 54 °C.
For the sequence GACTCGGGAAACTGGGTC (((.(.(....).).))), in data set [1], the folding enthalpy was -29.9 kcal/mol. Also, in data set [2], the Tm stood at 38 °C.
The like results for GAGCACGAAAGTGTCTC ((((((....))).))) were, in that order, -23.3 kcal/mol and 53.2 °C.
For GACTTTGGAAACAGAGTC ((((.((....)).)))), the folding enthalpy in data set [1] was -31.1 kcal/mol. Also, the Tm in data set [2] was determined as 38.1 °C.
The like results for GATCAGGGTGCTGATC ((((((....)))))) were, in that order, -31.2 kcal/mol and 51.5 °C.
The corresponding values for GTATGGGGAAACCTATAC ((((.((....)).)))) are -30.3 kcal/mol and 38.4 °C.
The like results for GATCAGAATCTGATC ((((((...)))))) were, in that order, -31.4 kcal/mol and 45.4 °C.
In the case of GATCTAGTAGTAGATC ((((((....)))))), the folding enthalpy in data set [1] is -29.1 kcal/mol. Also, in data set [2], the Tm was 43.4 °C.
Take GCGGATACCCGC ((((....)))): the folding enthalpy in data set [1] is -24.3 kcal/mol. Moreover, in data set [2], the Tm amounted to 54.2 °C.
Consider GGGTACGAAAGTACGCCC ((((((....)))..))), for which, in data set [1], the folding enthalpy is -13.3 kcal/mol. In addition, the Tm in data set [2] amounted to 46.1 °C.
On to GGCTACCGAAAGGTGCC (((.(((....)))))), for which, in data set [1], the folding enthalpy is -31.3 kcal/mol. The Tm in data set [2] was 61.2 °C.
The like results for GCTACCGAAAGGTTGAGC ((((((....)))..))) were, in that order, -18.2 kcal/mol and 38.8 °C.
The corresponding values for GATCCGAGACGGATC ((((((...)))))) are -39.9 kcal/mol and 55.8 °C.
The corresponding values for GATCCGCTAACGGATC ((((((....)))))) are -37.2 kcal/mol and 58.8 °C.
Turning to GTAGACGGAAACGTTTAC (((.(((....))).))), the folding enthalpy in data set [1] was -33.2 kcal/mol. The Tm in data set [2] came to 41.5 °C.
For GTGTAGGGAAACTTGCAC (((.(.(....).).))), in data set [1], the folding enthalpy was -17.7 kcal/mol. Further, the Tm in data set [2] stood at 29.4 °C.
The corresponding values for CGACGCGGAAACGCATCG (((.(((....))).))) are -28 kcal/mol and 49.1 °C.
Regarding GATCATATCAATGATC ((((((....)))))), the folding enthalpy in data set [1] was -27.9 kcal/mol. Also, the Tm in data set [2] is 48.3 °C.
As for GATCGGTTGCCCGATC ((((((....)))))), in data set [1], the folding enthalpy was -32.5 kcal/mol. Further, the Tm in data set [2] was 57.2 °C.
As for GTCCGGCGAAAGCCGAC (((.(((....)))))), the folding enthalpy in data set [1] was -9.75 kcal/mol. Further, the Tm in data set [2] turned out to be 49.1 °C.
Consider GGGCTAGGAAACTGGCCC ((((.((....)).)))), for which, in data set [1], the folding enthalpy is -41.4 kcal/mol. Moreover, in data set [2], the Tm turned out to be 58.2 °C.
The corresponding values for GTGGGGACGAAAGTCCAC (((..(((....)))))) are -15.4 kcal/mol and 61.8 °C.
The corresponding values for GTATCCGAAAGGAATAC ((((((....))).))) are -23.2 kcal/mol and 40.4 °C.
The like results for GCACGACGAAAGTCATGC (((.(((....))).))) were, in that order, -36.5 kcal/mol and 52.6 °C.
As for GTACGTCGAAAGACTTAC (((.(((....))).))), the folding enthalpy in data set [1] was -25.7 kcal/mol. Also, in data set [2], the Tm turned out to be 39.3 °C.
As to GGGAGGCGAAAGCCCCCC (((.(((....))).))), the folding enthalpy in data set [1] is -17.2 kcal/mol. Also, in data set [2], the Tm was found to be 64.8 °C.
The like results for GTTGGCGGAAACGCCGAC ((.((((....)))).)) were, in that order, -25 kcal/mol and 59.4 °C.

The values above are taken from the array DNA melting data of Ke et al. (doi:10.1101/2024.01.08.574731).
